Tests used:
Histone deacetylase 1 = Histone deacetylase 1 (Homo sapiens, UniProt Q13547); experiment: Inhibition of HDAC1 (unknown origin) using Fluor de lys as substrate by fluorescence based analysis
Histone deacetylase 8 = molecular target: T1, Histone deacetylase 8 (Homo sapiens, UniProt Q9BY41); experiment: Inhibition of HDAC8 (unknown origin) using Fluor de lys as substrate by fluorescence based analysis
T1 sequence (Q9BY41 whole entry): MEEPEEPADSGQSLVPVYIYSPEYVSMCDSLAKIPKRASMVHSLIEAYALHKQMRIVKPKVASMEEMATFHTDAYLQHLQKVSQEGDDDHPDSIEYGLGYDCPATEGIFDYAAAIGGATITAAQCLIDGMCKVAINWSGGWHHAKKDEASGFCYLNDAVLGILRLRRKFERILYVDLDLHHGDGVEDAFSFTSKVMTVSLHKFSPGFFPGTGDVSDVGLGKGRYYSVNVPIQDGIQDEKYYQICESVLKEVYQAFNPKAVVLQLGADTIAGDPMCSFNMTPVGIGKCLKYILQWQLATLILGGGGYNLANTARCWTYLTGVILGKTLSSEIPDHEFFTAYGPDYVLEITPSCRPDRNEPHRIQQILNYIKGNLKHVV

A549 = experiment: Antiproliferative activity against human A549 cells assessed as cell growth at 10 uM incubated for 48 hrs by SRB assay relative to control; format: functional; conditions: read-out: Activity
Method in brief: (§1)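 Single-concentration screen at 10 μM run by NCI on its NCI-60 human tumour panel (blood, lung, colon, CNS, melanoma, ovary, kidney, prostate, breast), following the NCI-60 published methodology. Read-out is growth percent relative to untreated cells.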

HOP-62 = experiment: Antiproliferative activity against human HOP-62 cells assessed as cell growth at 10 uM incubated for 48 hrs by SRB assay relative to control; format: functional; conditions: read-out: Activity; method in brief: as §1
HOP-92 = experiment: Antiproliferative activity against human HOP-92 cells assessed as cell growth at 10 uM incubated for 48 hrs by SRB assay relative to control; format: functional; conditions: read-out: Activity; method in brief: as §1
NCI-H23 = experiment: Antiproliferative activity against human NCI-H23 cells assessed as cell growth at 10 uM incubated for 48 hrs by SRB assay relative to control; format: functional; conditions: read-out: Activity; method in brief: as §1
NCI-H322M = experiment: Antiproliferative activity against human NCI-H322M cells assessed as cell growth at 10 uM incubated for 48 hrs by SRB assay relative to control; format: functional; conditions: read-out: Activity; method in brief: as §1
NCI-H522 = experiment: Antiproliferative activity against human NCI-H522 cells assessed as cell growth at 10 uM incubated for 48 hrs by SRB assay relative to control; format: functional; conditions: read-out: Activity; method in brief: as §1
COLO 205 = experiment: Antiproliferative activity against human COLO 205 cells assessed as cell growth at 10 uM incubated for 48 hrs by SRB assay relative to control; format: functional; conditions: read-out: Activity; method in brief: as §1
HCT-116 = experiment: Antiproliferative activity against human HCT-116 cells assessed as cell growth at 10 uM incubated for 48 hrs by SRB assay relative to control; format: functional; conditions: read-out: Activity; method in brief: as §1
SW-620 = experiment: Antiproliferative activity against human SW620 cells assessed as cell growth at 10 uM incubated for 48 hrs by SRB assay relative to control; format: functional; conditions: read-out: Activity
Method in brief: (§2)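 NCI-60 single-dose screen: compounds tested at 10 μM, and growth percent of each cell line calculated. The full method follows the NCI DTP protocol.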

SF-268 = experiment: Antiproliferative activity against human SF-268 cells assessed as cell growth at 10 uM incubated for 48 hrs by SRB assay relative to control; format: functional; conditions: read-out: Activity; method in brief: as §1
SF-295 = experiment: Antiproliferative activity against human SF-295 cells assessed as cell growth at 10 uM incubated for 48 hrs by SRB assay relative to control; format: functional; conditions: read-out: Activity; method in brief: as §1
U-251 = experiment: Antiproliferative activity against human U-251 cells assessed as cell growth at 10 uM incubated for 48 hrs by SRB assay relative to control; format: functional; conditions: read-out: Activity; method in brief: as §2
Malme-3M = experiment: Antiproliferative activity against human Malme-3M cells assessed as cell growth at 10 uM incubated for 48 hrs by SRB assay relative to control; format: functional; conditions: read-out: Activity; method in brief: as §1
M14 = experiment: Antiproliferative activity against human M14 cells assessed as cell growth at 10 uM incubated for 48 hrs by SRB assay relative to control; format: functional; conditions: read-out: Activity; method in brief: as §1
MDA-MB-435 = experiment: Antiproliferative activity against human MDA-MB-435 cells assessed as cell growth at 10 uM incubated for 48 hrs by SRB assay relative to control; format: functional; conditions: read-out: Activity; method in brief: as §1
SK-MEL-2 = experiment: Antiproliferative activity against human SK-MEL-2 cells assessed as cell growth at 10 uM incubated for 48 hrs by SRB assay relative to control; format: functional; conditions: read-out: Activity; method in brief: as §1
SK-MEL-5 = experiment: Antiproliferative activity against human SK-MEL-5 cells assessed as cell growth at 10 uM incubated for 48 hrs by SRB assay relative to control; format: functional; conditions: read-out: Activity; method in brief: as §2
IGROV-1 = experiment: Antiproliferative activity against human IGROV-1 cells assessed as cell growth at 10 uM incubated for 48 hrs by SRB assay relative to control; format: functional; conditions: read-out: Activity; method in brief: as §1
OVCAR-3 = experiment: Antiproliferative activity against human OVCAR-3 cells assessed as cell growth at 10 uM incubated for 48 hrs by SRB assay relative to control; format: functional; conditions: read-out: Activity; method in brief: as §1
OVCAR-5 = experiment: Antiproliferative activity against human OVCAR-5 cells assessed as cell growth at 10 uM incubated for 48 hrs by SRB assay relative to control; format: functional; conditions: read-out: Activity; method in brief: as §1
OVCAR-8 = experiment: Antiproliferative activity against human OVCAR-8 cells assessed as cell growth at 10 uM incubated for 48 hrs by SRB assay relative to control; format: functional; conditions: read-out: Activity; method in brief: as §1
A498 = experiment: Antiproliferative activity against human A498 cells assessed as cell growth at 10 uM incubated for 48 hrs by SRB assay relative to control; format: functional; conditions: read-out: Activity; method in brief: as §1
ACHN = experiment: Antiproliferative activity against human ACHN cells assessed as cell growth at 10 uM incubated for 48 hrs by SRB assay relative to control; format: functional; conditions: read-out: Activity; method in brief: as §1
CAKI-1 = experiment: Antiproliferative activity against human CAKI-1 cells assessed as cell growth at 10 uM incubated for 48 hrs by SRB assay relative to control; format: functional; conditions: read-out: Activity; method in brief: as §1
PC-3 = experiment: Antiproliferative activity against human PC-3 cells assessed as cell growth at 10 uM incubated for 48 hrs by SRB assay relative to control; format: functional; conditions: read-out: Activity; method in brief: as §1
DU-145 = experiment: Antiproliferative activity against human DU-145 cells assessed as cell growth at 10 uM incubated for 48 hrs by SRB assay relative to control; format: functional; conditions: read-out: Activity; method in brief: as §1
MDA-MB-231 = experiment: Antiproliferative activity against human MDA-MB-231 cells assessed as cell growth at 10 uM incubated for 48 hrs by SRB assay relative to control; format: functional; conditions: read-out: Activity; method in brief: as §1
Hs-578T = experiment: Antiproliferative activity against human Hs-578T cells assessed as cell growth at 10 uM incubated for 48 hrs by SRB assay relative to control; format: functional; conditions: read-out: Activity; method in brief: as §1
MDA-MB-468 = experiment: Antiproliferative activity against human MDA-MB-468 cells assessed as cell growth at 10 uM incubated for 48 hrs by SRB assay relative to control; format: functional; conditions: read-out: Activity; method in brief: as §1
U-266 = experiment: cells; format: functional, cell-based; conditions: Homo sapiens, U-266, 72 h
[1] = Cytotoxicity against human HS5 cells assessed as inhibition of cell growth incubated for 72 hrs by alamar blue assay; format: toxicity, cell-based
Method in brief: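 Cells were grown in IMDM with 20% FBS and penicillin/streptomycin at 37 °C in 5% CO2. Drug-treated cells were incubated 72 h. Alamar blue (1 mM solution) was then added for 5–6 h, and fluorescence read at 530/590 nm.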

Sequence of Histone deacetylase 1 (Q13547 whole entry): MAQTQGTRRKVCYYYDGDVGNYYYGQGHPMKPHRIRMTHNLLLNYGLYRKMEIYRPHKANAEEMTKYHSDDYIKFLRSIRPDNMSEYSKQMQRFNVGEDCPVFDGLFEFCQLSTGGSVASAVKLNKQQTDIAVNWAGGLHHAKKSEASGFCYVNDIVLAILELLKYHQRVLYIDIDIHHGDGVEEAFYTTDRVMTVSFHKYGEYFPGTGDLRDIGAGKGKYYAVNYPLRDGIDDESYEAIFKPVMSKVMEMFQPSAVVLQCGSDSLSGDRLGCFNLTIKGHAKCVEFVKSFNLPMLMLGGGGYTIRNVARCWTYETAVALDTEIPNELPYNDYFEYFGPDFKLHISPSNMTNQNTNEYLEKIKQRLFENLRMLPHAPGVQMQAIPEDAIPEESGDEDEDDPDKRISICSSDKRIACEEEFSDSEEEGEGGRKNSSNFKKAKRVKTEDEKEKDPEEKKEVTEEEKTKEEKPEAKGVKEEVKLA

Compound | IC50 (Histone deacetylase 1) | IC50 (Histone deacetylase 8) | growth at 10 µM (A549) | growth at 10 µM (HOP-62) | growth at 10 µM (HOP-92) | growth at 10 µM (NCI-H23) | growth at 10 µM (NCI-H322M) | growth at 10 µM (NCI-H522) | growth at 10 µM (COLO 205) | growth at 10 µM (HCT-116) | growth at 10 µM (SW-620) | growth at 10 µM (SF-268) | growth at 10 µM (SF-295) | growth at 10 µM (U-251) | growth at 10 µM (Malme-3M) | growth at 10 µM (M14) | growth at 10 µM (MDA-MB-435) | growth at 10 µM (SK-MEL-2) | growth at 10 µM (SK-MEL-5) | growth at 10 µM (IGROV-1) | further results
O=C(NO)c1ccc(CN2CC(=O)N(Cc3ccccc3)[C@H](Cc3ccccc3)C2=O)cc1 | 9.64 µM | 0.145 µM | 95.1% | 87.8% | 102% | 86.7% | 89.5% | 69.8% | 89.2% | 84.1% | 94.1% | 96.5% | 100% | 81.3% | 77.1% | 90.4% | 91.3% | 99.4% | 96.7% | 89% | growth at 10 µM (OVCAR-3): 79.7%; growth at 10 µM (OVCAR-5): 97.8%; growth at 10 µM (OVCAR-8): 75%; growth at 10 µM (A498): 67.4%; growth at 10 µM (ACHN): 90.6%; growth at 10 µM (CAKI-1): 96.5%; growth at 10 µM (PC-3): 76.5%; growth at 10 µM (DU-145): 87%; growth at 10 µM (MDA-MB-231): 95.2%; growth at 10 µM (Hs-578T): 82%; growth at 10 µM (MDA-MB-468): 79.9%; IC50 (U-266): 25.9 µM; IC50 at 72 hrs [1]: > 100 µM
O=C1CN(Cc2ccc(C(=O)NO)cc2)C(=O)[C@@H](Cc2c[nH]c3ccccc23)N1 | 8.02 µM | 0.513 µM | 96.6% | 102% | 104% | 101% | 99.1% | 96.7% | 120% | 54.9% | 103% | 99.3% | 105% | 96.7% | 94.6% | 94.2% | 102% | 113% | 108% | 101% | growth at 10 µM (OVCAR-3): 104%; growth at 10 µM (OVCAR-5): 107%; growth at 10 µM (OVCAR-8): 94.8%; growth at 10 µM (A498): 85%; growth at 10 µM (ACHN): 104%; growth at 10 µM (CAKI-1): 93.8%; growth at 10 µM (PC-3): 97.5%; growth at 10 µM (DU-145): 107%; growth at 10 µM (MDA-MB-231): 107%; growth at 10 µM (Hs-578T): 104%; growth at 10 µM (MDA-MB-468): 107%; IC50 (U-266): 43.2 µM; IC50 at 72 hrs [1]: > 100 µM
